# From PMC4063182 (Journal of the American Chemical Society, 2014)
# Positions count from the first letter of the chain named. Like-named read-outs stand apart in the source and are kept apart here.
# Assays:
# ferric WT DHP B [1] = target: T1, ferric WT DHP B (Amphitrite ornata, UniProt Q9NAV7); assay: 5-haloindole binding studies
# T1 sequence (Q9NAV7 1-138): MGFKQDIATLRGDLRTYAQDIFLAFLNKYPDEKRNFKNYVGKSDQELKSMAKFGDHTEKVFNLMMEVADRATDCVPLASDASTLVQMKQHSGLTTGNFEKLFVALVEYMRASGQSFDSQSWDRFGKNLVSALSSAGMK
# ferric WT DHP B [2] = target: T1, ferric WT DHP B; assay: H2O2-dependent oxidation of haloindoles monitored by HPLC; type: biochemical; conditions: for conversion (%): 5 min
# In short: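 Triplicate reactions at 25 °C in 5% MeOH/100 mM KPi, pH 7, unless pH varied. Ferric DHP B (10 μM final) was premixed with substrate (500 μM final), and reactions were started with H2O2 (500 μM). Additives: 10% v/v DMSO, 500 μM mannitol, SOD, or buffer containing 500 mM sodium formate. Reactions were quenched with excess catalase after 5 min and diluted 10-fold. C18 reverse-phase HPLC used photodiode-array detection, with conversion from standard calibration curves.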
# [3] = target: T2, horseradish peroxidase (HRP) (Armoracia rusticana, UniProt P00433); assay: H2O2-dependent oxidation of 5-Br-indole monitored by HPLC, HRP; type: biochemical; conditions: HRP 10 μM; [haloindole] = [H2O2] = 500 μM; pH 7, 25 °C, 5 min; n.d. = none detected
# T2 sequence (P00433 31-338 limits assumed): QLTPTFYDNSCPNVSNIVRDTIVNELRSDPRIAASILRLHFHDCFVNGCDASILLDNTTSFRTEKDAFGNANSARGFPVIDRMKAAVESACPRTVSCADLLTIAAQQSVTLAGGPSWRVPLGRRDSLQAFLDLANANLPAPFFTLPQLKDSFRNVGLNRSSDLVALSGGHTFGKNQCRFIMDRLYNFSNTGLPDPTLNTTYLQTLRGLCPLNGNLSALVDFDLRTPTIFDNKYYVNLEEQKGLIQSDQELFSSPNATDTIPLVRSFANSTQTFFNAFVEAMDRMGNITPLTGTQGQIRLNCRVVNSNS
# oxyferrous DHP B = target: T3, oxyferrous DHP B (Amphitrite ornata, UniProt Q9NAV7); assay: Stopped-flow UV-vis with oxyferrous DHP B / Compound II; type: biochemical; conditions: preincubated with 2.5 equiv 5-Br-indole, 5 equiv H2O2, pH 7
# T3 sequence (Q9NAV7 1-138): T1 sequence (Q9NAV7 1-138)
# In short: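 Single-mixing rapid-scan stopped-flow at 20 °C in 5% MeOH/100 mM KPi, pH 7.0. Oxyferrous DHP B (10 μM) was preincubated with 2.5 equiv 5-Br-indole, then rapidly mixed with 5 equiv H2O2. 800 spectra were collected over 83 s. Spectra were fitted to component species to obtain relative concentration time courses.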
# DHP B Oxyferrous = target: T4, DHP B Oxyferrous (Amphitrite ornata, UniProt Q9NAV7); assay: H2O2-dependent oxidation of haloindoles monitored by HPLC, oxyferrous enzyme; type: biochemical; conditions: DHP B Oxyferrous 10 μM; [haloindole] = [H2O2] = 500 μM; pH 7, 25 °C, 5 min
# T4 sequence (Q9NAV7 1-138): T1 sequence (Q9NAV7 1-138)
# In short: (§1)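 Triplicate reactions at 25 °C, pH 7, in 5% MeOH/100 mM KPi. Enzyme (10 μM final; ferric isoenzyme A or oxyferrous DHP B) was premixed with haloindole (500 μM), and reactions were started with 500 μM H2O2. After 5 min, reactions were quenched with excess catalase and diluted 10-fold in buffer. Analysis was by C18 reverse-phase HPLC (water/TFA to MeCN gradient) with diode-array detection, quantified against standard calibration curves.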
# DHP A Ferric = assay: H2O2-dependent oxidation of haloindoles monitored by HPLC, isoenzyme A; type: biochemical, Amphitrite ornata; conditions: DHP A Ferric 10 μM; [haloindole] = [H2O2] = 500 μM; pH 7, 25 °C, 5 min
# In short: as §1
# [4] = target: horse heart myoglobin (hhMb) (Equus caballus, UniProt P68082); assay: H2O2-dependent oxidation of 5-Br-indole monitored by HPLC, myoglobin; type: biochemical; conditions: hhMb 10 μM; [haloindole] = [H2O2] = 500 μM; pH 7, 25 °C, 5 min; n.d. = none detected
# Sequence of horse heart myoglobin (hhMb) (P68082 whole entry): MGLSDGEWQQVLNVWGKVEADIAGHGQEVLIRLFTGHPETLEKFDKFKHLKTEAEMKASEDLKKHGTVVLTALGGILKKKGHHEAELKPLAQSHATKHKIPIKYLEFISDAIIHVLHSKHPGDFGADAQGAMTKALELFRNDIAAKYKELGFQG
# [5] = target: T5, DHP B(Y28F/Y38F) Compound I (Amphitrite ornata, UniProt Q9NAV7, Y29F/Y39F); assay: Double-mixing stopped-flow UV-vis, preformed Compound I; type: biochemical
# T5 sequence (Q9NAV7 1-138 Y29F/Y39F): T1 sequence (Q9NAV7 1-138) with Y29F, Y39F
# WT DHP B Compound ES = target: T6, WT DHP B Compound ES (Amphitrite ornata, UniProt Q9NAV7); assay: Double-mixing stopped-flow UV-vis, preformed Compound ES; type: biochemical
# T6 sequence (Q9NAV7 1-138): T1 sequence (Q9NAV7 1-138)
# In short: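 Double-mixing rapid-scan stopped-flow UV-vis at 20 °C in 5% MeOH/100 mM KPi, pH 7. Ferric wild-type DHP B (10 μM) was mixed with 10 equiv H2O2 and aged 350 ms to accumulate Compound ES. It was then mixed with 10, 25 or 50 equiv 5-Br-indole, and 800 scans were taken over 83 s. Spectra were fitted to component time courses.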
# ferric DHP B = target: T7, ferric DHP B (Amphitrite ornata, UniProt Q9NAV7); assay: Reactivity studies of 5-Br-3-oxindole by UV-vis; type: biochemical
# T7 sequence (Q9NAV7 1-138): T1 sequence (Q9NAV7 1-138)
# In short: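 5-Br-3-acetoxyindole (250 μM) was incubated <1 min with or without 10 μM ferric wild-type DHP B in 5% MeOH/100 mM KPi, pH 7, in a quartz cuvette. Porcine liver esterase (45 U) started the reaction, and UV-vis spectra were taken over time, aerobically or anaerobically (argon-degassed solutions, glovebox, sealed cuvette). Indigo product was quantified at 659 nm using ε = 22 140 M–1 cm–1.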
# ferric WT DHP B [6] = target: T1, ferric WT DHP B; conditions: cited from earlier work
# [7] = read-out: apparent dissociation constant (Kd), 10 μM ferric WT DHP B, 100 mM KPi pH 7, 10% MeOH
# [8] = DHP B Ferric, anaerobic, [haloindole] = [H2O2] = 500 μM, pH 7, 25 °C
# [9] = 10 equiv 5-Br-indole, 10 equiv H2O2, pH 7
structure (smiles),measurement,setting,value
Clc1ccc2[nH]ccc2c1 [5-Cl-indole],Kd,ferric WT DHP B [1]; [7],317 ± 23 µM
Brc1ccc2[nH]ccc2c1 [5-Br-indole],conversion (%),"ferric WT DHP B [2]; DHP B Ferric + 500 μM 4-BP, pH 7, 25 °C",23.2 (±5.1) %
same,conversion (%),"ferric WT DHP B [2]; DHP B Ferric + 500 μM mannitol, pH 7, 25 °C",46.2 (±1.6) %
same,conversion (%),"ferric WT DHP B [2]; DHP B Ferric + 500 mM formate, pH 7, 25 °C",45.8 (±1.1) %
same,conversion (%),"ferric WT DHP B [2]; DHP B Ferric + 10% DMSO, pH 7, 25 °C",45.0 (±4.4) %
same,conversion (%),"ferric WT DHP B [2]; DHP B Ferric + SOD ∼2 U/μL, pH 7, 25 °C",46.1 (±0.7) %
same,conversion (%),ferric WT DHP B [2]; [8],53.3 (±0.3) %
same,conversion (%),"ferric WT DHP B [2]; DHP B Ferric, pH 5, 25 °C",63.4 (±0.1) %
same,conversion (%),"ferric WT DHP B [2]; DHP B Ferric, pH 6, 25 °C",54.7 (±1.9) %
same,conversion (%),"ferric WT DHP B [2]; DHP B Ferric, pH 8, 25 °C",34.4 (±2.4) %
same,conversion (%),[3],no reactivity
same,"kobs, conversion of oxyferrous DHP B to Compound II",oxyferrous DHP B,(3.30 ± 0.01) × 10^–2 s^–1
same,conversion (%),DHP B Oxyferrous,44.9 (±4.8) %
same,conversion (%),DHP A Ferric,20.3 (±1.7) %
same,conversion (%),[4],no reactivity
same,time to conversion to oxyferrous DHP B(Y28F/Y38F),[5]; 10 equiv 5-Br-indole,697 s
same,time to conversion to oxyferrous DHP B(Y28F/Y38F),[5]; 50 equiv 5-Br-indole,120 s
same,Kd,ferric WT DHP B [1],150 ± 10 µM
same,"kobs, formation of mixture of oxyferrous and ferric DHP B at longer observation times",WT DHP B Compound ES; [9],(1.39 ± 0.08) × 10^–2 s^–1
same,"kobs, reduction of preformed Compound ES to ferric DHP B",WT DHP B Compound ES; [9],(2.54 ± 0.05) × 10^5 M^–1 s^–1
same,time for reduction of Compound ES (within mixing time),WT DHP B Compound ES; ≥25 equiv 5-Br-indole,< 2.5 ms
c1ccc2[nH]ccc2c1 [indole],reactivity lower than 5-Br-indole,"ferric WT DHP B [2]; ferric WT DHP B, pH 7",2 fold
"O=C1/C(=C2\Nc3ccc(Br)cc3C2=O)Nc2ccc(Br)cc21 [5,5′-Br2-indigo, (E)-5,5′-dibromo-[2,2′-biindolinylidene]-3,3′-dione]",product distribution of 5-Br-indole reaction (HPLC),"ferric WT DHP B [2]; 5-Br-indole 500 μM, DHP B 10 μM, H2O2 500 μM, pH 7, 1a determined from mass balance",~2%
same,"5,5′-Br2-indigo formation aerobic versus anaerobic",ferric DHP B; DHP present,~4 fold
same,"5,5′-Br2-indigo formed in the presence of DHP versus the absence of enzyme","ferric DHP B; aerobic, after 5 min",45 fold
same,"5,5′-Br2-indigo concentration formed from 5-Br-3-oxindole","ferric DHP B; anaerobic, 10 μM DHP, after 10 min",~8 µM
"Oc1ccc(Br)cc1 [4-bromophenol, reference compound]",attenuation in reactivity of 5-Br-indole,ferric WT DHP B [2]; in the presence of 500 μM 4-bromophenol,2 fold
same,Kd,ferric WT DHP B [6],~1200 µM
Fc1ccc2[nH]ccc2c1 [5-F-indole],changes in the optical difference spectra upon binding,ferric WT DHP B [1]; even at the highest concentrations tested (up to 100 equiv),No significant changes
Ic1ccc2[nH]ccc2c1 [5-I-indole],Kd,ferric WT DHP B [1]; [7],62 ± 10 µM
Brc1cccc2[nH]ccc12 [4-Br-indole],conversion (%),ferric WT DHP B [2]; [8],40.1 (±0.9) %
same,conversion (%),DHP A Ferric,15.7 (±0.7) %
